# Assay results reported in publication PMC6938543 (Vaccine, 2019).
# Tested on: not listed separately
# Assay: MDPV and α-PVP serum concentrations after sc challenge dose
# Assay type: in vivo, rat
# Conditions: SAS and vaccinated rats, LC-MS/MS
row,Compound,serum concentration 24 h after drug administration
1,"CCCC(C(=O)c1ccc2c(c1)OCO2)N1CCCC1 (stereo not shown) [MDPV, 3,4-Methylenedioxypyrovalerone]",below the lower limit of quantitation
2,"CCCC(C(=O)c1ccccc1)N1CCCC1 (stereo not drawn) [α-PVP, α-pyrrolidinovalerophenone]",below the lower limit of quantitation

# Tested on: not listed separately
# Assay: Stability of α-PVP in extracted rat serum
# Assay type: physicochemical
# Conditions: 4 °C
row,Compound,stability in extracted serum
1,"CCCC(C(=O)c1ccccc1)N1CCCC1 (stereo not drawn) [α-PVP, α-pyrrolidinovalerophenone]",at least 59 h

# Tested on: not given
# Assay: not given
# Conditions: humans; cited from earlier work
Compound,blood concentrations associated with recreational use [ng/mL],blood concentrations at intoxication and overdose [ng/mL]
"CCCC(C(=O)c1ccc2c(c1)OCO2)N1CCCC1 (stereo not shown) [MDPV, 3,4-Methylenedioxypyrovalerone]",10 to 50,50 to 300

# Tested on: drug-specific pAb
# Assay: not given
# Conditions: pAb from earlier separate α-PVP and MDPV vaccines; cited from earlier work
row,Compound,pAb affinities constants
1,"CCCC(C(=O)c1ccc2c(c1)OCO2)N1CCCC1 (stereo not shown) [MDPV, 3,4-Methylenedioxypyrovalerone]",micromolar range
2,"CCCC(C(=O)c1ccccc1)N1CCCC1 (stereo not drawn) [α-PVP, α-pyrrolidinovalerophenone]",micromolar range

# Tested on: Anti-α-PVP/MDPV polyclonal antibody
# Assay: Competitive magnetic bead-based radioimmunoassay
# Assay type: binding, rat
# Conditions: 10 μM ligand; MDPV-t2 tracer
# Procedure, shortened: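 Sera came from male SD rats immunized sc with 100 μg bi-specific KLH conjugate plus 150 μL SAS. The competitive magnetic-bead RIA was specific for IgG binding and used tritium-labeled drug as tracer. Full inhibition curves with unlabeled drug gave IC50; one curve used a racemic homologous tritiated tracer. Analogues were tested only at 10 and 100 μM against 5 nM MDPV-t₂, scored as inhibition of tracer binding.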
row,Compound,inhibition of MDPV-t2 binding [%]
1,CCCC(C(=O)c1ccc(C)cc1)N1CCCC1 (stereo not shown) [Pyrovalerone],68

# Same assay, conditions: 100 μM ligand; MDPV-t2 tracer
row,Compound,inhibition of MDPV-t2 binding [%]
1,"CNC(C)Cc1ccc2c(c1)OCO2 (racemic) [MDMA, (±)-3,4-methylenedioxymethamphetamine]",≤ 50
2,"CCC(C(=O)c1ccc2c(c1)OCO2)N1CCCC1 (stereo not drawn) [3,4-Methylenedioxy-α-pyrrolidinobutiophenone]",50
3,COC(=O)[C@H]1[C@@H](OC(=O)c2ccccc2)C[C@@H]2CC[C@H]1N2C [cocaine],≤ 50
4,NCCc1ccc(O)c(O)c1 [dopamine],≤ 50
5,CNC[C@H](O)c1ccc(O)c(O)c1 [epinephrine],≤ 50
6,CN[C@@H](C)Cc1ccccc1 [methamphetamine],≤ 50
7,NC[C@H](O)c1ccc(O)c(O)c1 [norepinephrine],≤ 50
8,c1ccc(C2(N3CCCCC3)CCCCC2)cc1 [phencyclidine],≤ 50
9,CN[C@@H](C)[C@@H](O)c1ccccc1 [pseudoephedrine],≤ 50
10,NCCc1c[nH]c2ccc(O)cc12 [serotonin],≤ 50
11,NCCc1ccc(O)cc1 [tyramine],≤ 50

# Same assay, conditions: structurally related cathinones tested at 10 μM and 100 μM only; MDPV-t2 tracer
row,Compound,IC50 [µM]
1,"CCC(C(=O)c1ccc2c(c1)OCO2)N1CCCC1 (stereo not drawn) [3,4-Methylenedioxy-α-pyrrolidinobutiophenone]",100
2,"CC(C(=O)c1ccc2c(c1)OCO2)N1CCCC1 (stereo not drawn) [3,4-Methylenedioxy-α-pyrrolidinopropiophenone]",> 100
3,C[C@H](N)C(=O)c1ccccc1 [(S)-Cathinone],> 100
4,CNC(C)C(=O)c1ccc(C)cc1 (stereo not shown) [Mephedrone],> 100
5,CNC(C)C(=O)c1ccc2c(c1)OCO2 (stereo not shown) [Methylone],> 100
6,CCCC(NC)C(=O)c1ccccc1 (stereo not shown) [Pentedrone],> 100
7,CCCC(NC)C(=O)c1ccc2c(c1)OCO2 (stereo not shown) [Pentylone],> 100
8,(S)-Methcathinone,> 100

# Tested on: male SD rats
# Assay: not given
# Assay type: in vivo, rat
# Conditions: SAS control rats; sc
# Procedure, shortened: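 Thirteen weeks after initial sc immunization (SAS alone or vaccine plus SAS), male SD rats (n=5–6/group) were habituated 60 min in litter-lined open-field chambers. They then got sc saline or drug at 0.3–5.6 mg/kg in ascending doses, 2–3 days apart, with each drug in a separate study. Video tracking ran 6 h; horizontal distance was summed per rat and reported as mean ± SD.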
row,Compound,dose of peak effect on horizontal movement [mg/kg]
1,"CCCC(C(=O)c1ccccc1)N1CCCC1 (stereo not drawn) [α-PVP, α-pyrrolidinovalerophenone]",1.0
